Results published in paper PMC9302689 (British Journal of Clinical Pharmacology, 2022).

Test system: healthy male subjects
Assay: Pharmaco-EEG
Type: in vivo, human
Conditions: 12-hour post-dose period
Summary of the method: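 Continuous EEG was recorded from 21 electrodes placed by the 10–20 system, with mastoid electrodes replacing the earlobe ones. Recordings followed IPEG guidelines, twice pre-dose and at 0.5–10 h post-dose. Power spectra for Fz-Cz and Pz-O derivations were split into bands to give total band power (μV). Values were ln-transformed, analysed by MMRM over 12 h against pooled placebo, and back-transformed.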

Compound: CN1CCC23CCCCC2C1Cc1ccc(C(N)=O)cc13 (stereo not drawn) [ALKS 7119, (9α, 13α)‐17‐methylmorphinan‐3‐carboxamide]
- Alpha-power Fz-Cz, LSM CFB (3 mg single oral dose): 0.01 Hz
- Alpha-power Fz-Cz, estimate of difference compared to placebo (3 mg single oral dose): 0 [−0.97, 0.97] P = 1.00 Hz
- Alpha-power Pz-Oz, LSM CFB (3 mg single oral dose): −0.06 Hz
- Alpha-power Pz-Oz, estimate of difference compared to placebo (3 mg single oral dose): −0.16 [−0.41, 0.10] P = .23 Hz
- Beta-power Fz-Cz, LSM CFB (3 mg single oral dose): 0.03 Hz
- Beta-power Fz-Cz, estimate of difference compared to placebo (3 mg single oral dose): −0.09 [−0.31, 0.14] P = .45 Hz
- Beta-power Pz-Oz, LSM CFB (3 mg single oral dose): −0.03 Hz
- Beta-power Pz-Oz, estimate of difference compared to placebo (3 mg single oral dose): −0.16 [−0.36, 0.04] P = .11 Hz
- Delta-power Fz-Cz, LSM CFB (3 mg single oral dose): 0 Hz
- Delta-power Fz-Cz, estimate of difference compared to placebo (3 mg single oral dose): −0.11 [−0.32, 0.10] P = .32 Hz
- Delta-power Pz-Oz, LSM CFB (3 mg single oral dose): −0.12 Hz
- Delta-power Pz-Oz, estimate of difference compared to placebo (3 mg single oral dose): −0.18 [−0.41, 0.05] P = .12 Hz
- Gamma-power Fz-Cz, LSM CFB (3 mg single oral dose): 0.05 Hz
- Gamma-power Fz-Cz, estimate of difference compared to placebo (3 mg single oral dose): −0.04 [−0.25, 0.16] P = .66 Hz
- Gamma-power Pz-Oz, LSM CFB (3 mg single oral dose): 0.09 Hz
- Gamma-power Pz-Oz, estimate of difference compared to placebo (3 mg single oral dose): −0.12 [−0.37, 0.13] P = .35 Hz
- Theta-power Fz-Cz, LSM CFB (3 mg single oral dose): −0.06 Hz
- Theta-power Fz-Cz, estimate of difference compared to placebo (3 mg single oral dose): −0.14 [−0.36, 0.09] P = .23 Hz
- Theta-power Pz-Oz, LSM CFB (3 mg single oral dose): −0.1 Hz
- Theta-power Pz-Oz, estimate of difference compared to placebo (3 mg single oral dose): −0.17 [−0.40, 0.06] P = .15 Hz
- Alpha-power Fz-Cz, LSM CFB (10 mg single oral dose): 0.09 Hz
- Alpha-power Fz-Cz, estimate of difference compared to placebo (10 mg single oral dose): 0.15 [−0.94, 1.24] P = .79 Hz
- Alpha-power Pz-Oz, LSM CFB (10 mg single oral dose): 0.11 Hz
- Alpha-power Pz-Oz, estimate of difference compared to placebo (10 mg single oral dose): 0.01 [−0.25, 0.27] P = .94 Hz
- Beta-power Fz-Cz, LSM CFB (10 mg single oral dose): 0.08 Hz
- Beta-power Fz-Cz, estimate of difference compared to placebo (10 mg single oral dose): −0.03 [−0.26, 0.19] P = .78 Hz
- Beta-power Pz-Oz, LSM CFB (10 mg single oral dose): 0.14 Hz
- Beta-power Pz-Oz, estimate of difference compared to placebo (10 mg single oral dose): 0.01 [−0.19, 0.21] P = .91 Hz
- Delta-power Fz-Cz, LSM CFB (10 mg single oral dose): 0.05 Hz
- Delta-power Fz-Cz, estimate of difference compared to placebo (10 mg single oral dose): −0.05 [−0.26, 0.16] P = .65 Hz
- Delta-power Pz-Oz, LSM CFB (10 mg single oral dose): 0.07 Hz
- Delta-power Pz-Oz, estimate of difference compared to placebo (10 mg single oral dose): 0.01 [−0.23, 0.24] P = .96 Hz
- Gamma-power Fz-Cz, LSM CFB (10 mg single oral dose): 0.09 Hz
- Gamma-power Fz-Cz, estimate of difference compared to placebo (10 mg single oral dose): −0.01 [−0.21, 0.21] P = .95 Hz
- Gamma-power Pz-Oz, LSM CFB (10 mg single oral dose): 0.13 Hz
- Gamma-power Pz-Oz, estimate of difference compared to placebo (10 mg single oral dose): −0.08 [−0.33, 0.17] P = .54 Hz
- Theta-power Fz-Cz, LSM CFB (10 mg single oral dose): 0.02 Hz
- Theta-power Fz-Cz, estimate of difference compared to placebo (10 mg single oral dose): −0.05 [−0.28, 0.18] P = .65 Hz
- Theta-power Pz-Oz, LSM CFB (10 mg single oral dose): 0.04 Hz
- Theta-power Pz-Oz, estimate of difference compared to placebo (10 mg single oral dose): −0.03 [−0.26, 0.20] P = .79 Hz
- Alpha-power Fz-Cz, LSM CFB (25 mg single oral dose): −0.01 Hz
- Alpha-power Pz-Oz, LSM CFB (25 mg single oral dose): −0.01 Hz
- Alpha-power Pz-Oz, estimate of difference compared to placebo (25 mg single oral dose): −0.11 [−0.36, 0.15] P = .41 Hz
- Beta-power Fz-Cz, LSM CFB (25 mg single oral dose): 0.05 Hz
- Beta-power Fz-Cz, estimate of difference compared to placebo (25 mg single oral dose): −0.06 [−0.28, 0.16] P = .58 Hz
- Beta-power Pz-Oz, LSM CFB (25 mg single oral dose): 0.08 Hz
- Beta-power Pz-Oz, estimate of difference compared to placebo (25 mg single oral dose): −0.04 [−0.24, 0.15] P = .66 Hz
- Delta-power Fz-Cz, LSM CFB (25 mg single oral dose): −0.04 Hz
- Delta-power Fz-Cz, estimate of difference compared to placebo (25 mg single oral dose): −0.14 [−0.35, 0.07] P = .19 Hz
- Delta-power Pz-Oz, LSM CFB (25 mg single oral dose): 0 Hz
- Delta-power Pz-Oz, estimate of difference compared to placebo (25 mg single oral dose): −0.06 [−0.31, 0.17] P = .61 Hz
- Gamma-power Fz-Cz, LSM CFB (25 mg single oral dose): 0.06 Hz
- Gamma-power Fz-Cz, estimate of difference compared to placebo (25 mg single oral dose): −0.04 [−0.04, 0.16] P = .69 Hz
- Gamma-power Pz-Oz, LSM CFB (25 mg single oral dose): 0.16 Hz
- Gamma-power Pz-Oz, estimate of difference compared to placebo (25 mg single oral dose): −0.05 [−0.30, 0.20] P = .70 Hz
- Theta-power Fz-Cz, LSM CFB (25 mg single oral dose): −0.06 Hz
- Theta-power Fz-Cz, estimate of difference compared to placebo (25 mg single oral dose): −0.13 [−0.36, 0.09] P = .24 Hz
- Theta-power Pz-Oz, LSM CFB (25 mg single oral dose): −0.04 Hz
- Theta-power Pz-Oz, estimate of difference compared to placebo (25 mg single oral dose): −0.11 [−0.35, 0.12] P = .33 Hz
- Alpha-power Fz-Cz, LSM CFB (50 mg single oral dose): 0.08 Hz
- Alpha-power Fz-Cz, estimate of difference compared to placebo (50 mg single oral dose): 0.13 [−0.81, 1.07] P = .79 Hz
- Alpha-power Pz-Oz, LSM CFB (50 mg single oral dose): 0.03 Hz
- Alpha-power Pz-Oz, estimate of difference compared to placebo (50 mg single oral dose): −0.06 [−0.32, 0.19] P = .62 Hz
- Beta-power Fz-Cz, LSM CFB (50 mg single oral dose): 0.04 Hz
- Beta-power Fz-Cz, estimate of difference compared to placebo (50 mg single oral dose): −0.07 [−0.31, 0.15] P = .51 Hz
- Beta-power Pz-Oz, LSM CFB (50 mg single oral dose): 0.13 Hz
- Beta-power Pz-Oz, estimate of difference compared to placebo (50 mg single oral dose): 0 [−0.20, 0,20] P = 1.00 Hz
- Delta-power Fz-Cz, LSM CFB (50 mg single oral dose): 0 Hz
- Delta-power Fz-Cz, estimate of difference compared to placebo (50 mg single oral dose): −0.10 [−0.31, 0.11] P = .34 Hz
- Delta-power Pz-Oz, LSM CFB (50 mg single oral dose): 0.08 Hz
- Delta-power Pz-Oz, estimate of difference compared to placebo (50 mg single oral dose): 0.02 [−0.21, 0.25] P = .87 Hz
- Gamma-power Fz-Cz, LSM CFB (50 mg single oral dose): 0.01 Hz
- Gamma-power Fz-Cz, estimate of difference compared to placebo (50 mg single oral dose): −0.09 [−0.31, 0.11] P = .39 Hz
- Gamma-power Pz-Oz, LSM CFB (50 mg single oral dose): 0.08 Hz
- Gamma-power Pz-Oz, estimate of difference compared to placebo (50 mg single oral dose): −0.12 [−0.38, 0.13] P = .33 Hz
- Theta-power Fz-Cz, LSM CFB (50 mg single oral dose): 0.02 Hz
- Theta-power Fz-Cz, estimate of difference compared to placebo (50 mg single oral dose): −0.05 [−0.28, 0.17] P = .64 Hz
- Theta-power Pz-Oz, LSM CFB (50 mg single oral dose): 0.08 Hz
- Theta-power Pz-Oz, estimate of difference compared to placebo (50 mg single oral dose): 0.01 [−0.23, 0.24] P = .95 Hz
- Alpha-power Fz-Cz, LSM CFB (75 mg single oral dose): 0.16 Hz
- Alpha-power Fz-Cz, estimate of difference compared to placebo (75 mg single oral dose): 0.32 [−0.64, 1.29] P = .51 Hz
- Alpha-power Pz-Oz, LSM CFB (75 mg single oral dose): 0.14 Hz
- Alpha-power Pz-Oz, estimate of difference compared to placebo (75 mg single oral dose): 0.04 [−0.22, 0.30] P = .75 Hz
- Beta-power Fz-Cz, LSM CFB (75 mg single oral dose): 0.21 Hz
- Beta-power Fz-Cz, estimate of difference compared to placebo (75 mg single oral dose): 0.09 [−0.13, 0.32] P = .40 Hz
- Beta-power Pz-Oz, LSM CFB (75 mg single oral dose): 0.17 Hz
- Beta-power Pz-Oz, estimate of difference compared to placebo (75 mg single oral dose): 0.04 [−0.16, 0.24] P = .69 Hz
- Delta-power Fz-Cz, LSM CFB (75 mg single oral dose): 0.17 Hz
- Delta-power Fz-Cz, estimate of difference compared to placebo (75 mg single oral dose): 0.06 [−0.15, 0.27] P = .55 Hz
- Delta-power Pz-Oz, LSM CFB (75 mg single oral dose): 0.1 Hz
- Delta-power Pz-Oz, estimate of difference compared to placebo (75 mg single oral dose): 0.04 [−0.21, 0.27] P = .76 Hz
- Gamma-power Fz-Cz, LSM CFB (75 mg single oral dose): 0.27 Hz
- Gamma-power Fz-Cz, estimate of difference compared to placebo (75 mg single oral dose): 0.17 [−0.03, 0.37] P = .10 Hz
- Gamma-power Pz-Oz, LSM CFB (75 mg single oral dose): 0.27 Hz
- Gamma-power Pz-Oz, estimate of difference compared to placebo (75 mg single oral dose): 0.06 [−0.19, 0.32] P = .64 Hz
- Theta-power Fz-Cz, LSM CFB (75 mg single oral dose): 0.18 Hz
- Theta-power Fz-Cz, estimate of difference compared to placebo (75 mg single oral dose): 0.11 [−0.12, 0.33] P = .34 Hz
